According to ChEMBL document CHEMBL1147110, “Antifungal drug susceptibility profile of Pichia anomala isolates from patients presenting with nosocomial fungemia” (2007):

Key:
Format in all cases: functional
Wickerhamomyces anomalus [1] = assay: Antimicrobial susceptibility of Pichia anomala from nosocomial fungemia patient assessed as percent susceptible isolates at 0.12 ug/ml by EUCAST method
Procedure, shortened: (§1)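 EUCAST broth microdilution on the same 58 P. anomala isolates (52 bloodstream isolates from Brazil, Argentina and Spain; 6 from USA). MICs were read spectrophotometrically at 530 nm after 24 h incubation. Endpoints were complete or nearly complete (≥95%) inhibition for amphotericin B, and ≥50% inhibition for azoles and caspofungin, relative to drug-free control. Isolates were tallied as cumulative % per MIC.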

Wickerhamomyces anomalus [2] = assay: Antimicrobial susceptibility of Pichia anomala from nosocomial fungemia patient assessed as percent susceptible isolates at 0.015 ug/ml by EUCAST method; procedure, shortened: as §1
Wickerhamomyces anomalus [3] = assay: Antimicrobial susceptibility of Pichia anomala from nosocomial fungemia patient assessed as percent susceptible isolates at 0.03 ug/ml by EUCAST method; procedure, shortened: as §1
Wickerhamomyces anomalus [4] = assay: Antimicrobial susceptibility of Pichia anomala from nosocomial fungemia patient assessed as percent susceptible isolates at 0.06 ug/ml by CLSI method
Procedure, shortened: (§2)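 CLSI broth microdilution on 58 P. anomala isolates: 52 unrelated bloodstream isolates (36 Brazil, 13 Argentina, 3 Spain) and 6 from unknown clinical specimens (USA). Fluconazole was tested at 0.12–64 µg/ml. MICs were read spectrophotometrically at 530 nm after 48 h. Endpoints were ≥95% inhibition vs drug-free control for amphotericin B, and ≥50% for azoles and caspofungin. Results are given as cumulative % of isolates at each MIC.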

Wickerhamomyces anomalus [5] = assay: Antimicrobial susceptibility of Pichia anomala from nosocomial fungemia patient assessed as percent susceptible isolates at 0.03 ug/ml by CLSI method; procedure, shortened: as §2
Wickerhamomyces anomalus [6] = assay: Antimicrobial susceptibility of Pichia anomala from nosocomial fungemia patient assessed as percent susceptible isolates at 0.015 ug/ml by CLSI method; procedure, shortened: as §2
Wickerhamomyces anomalus [7] = assay: Antimicrobial susceptibility of Pichia anomala from nosocomial fungemia patient assessed as percent susceptible isolates by CLSI method
Procedure, shortened: (§3)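 58 P. anomala isolates (52 unrelated bloodstream isolates from Brazil, Argentina and Spain; 6 from unknown US clinical specimens). CLSI broth microdilution, 48 h incubation, read at 530 nm. The MIC endpoint was ≥95% inhibition versus the drug-free well for the polyene and ≥50% for azoles and the echinocandin. Cumulative % of isolates inhibited at each MIC was recorded, with susceptibility assigned by CLSI interpretive criteria.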

Wickerhamomyces anomalus [8] = assay: Antimicrobial susceptibility of Pichia anomala from nosocomial fungemia patient assessed as percent susceptible isolates at 0.06 ug/ml by EUCAST method; procedure, shortened: as §1
Wickerhamomyces anomalus [9] = assay: Antimicrobial susceptibility of Pichia anomala from nosocomial fungemia patient assessed as percent susceptible isolates by EUCAST method; procedure, shortened: as §1
Wickerhamomyces anomalus [10] = assay: Antimicrobial susceptibility of Pichia anomala from nosocomial fungemia patient assessed as percent susceptible isolates at 0.12 ug/ml by CLSI method; procedure, shortened: as §3
Wickerhamomyces anomalus [11] = assay: Antimicrobial susceptibility of Pichia anomala from nosocomial fungemia patient assessed as percent susceptible isolates at 0.25 ug/ml by CLSI method; procedure, shortened: as §2
Wickerhamomyces anomalus [12] = assay: Antimicrobial susceptibility of Pichia anomala from nosocomial fungemia patient assessed as percent susceptible isolates at 1 ug/ml by CLSI method; procedure, shortened: as §2
Wickerhamomyces anomalus [13] = assay: Antimicrobial susceptibility of Pichia anomala from nosocomial fungemia patient assessed as percent susceptible isolates at 0.5 ug/ml by CLSI method; procedure, shortened: as §3
Wickerhamomyces anomalus [14] = assay: Antimicrobial susceptibility of Pichia anomala from nosocomial fungemia patient assessed as percent susceptible isolates at 0.5 ug/ml by EUCAST method; procedure, shortened: as §1
Wickerhamomyces anomalus [15] = assay: Antimicrobial susceptibility of Pichia anomala from nosocomial fungemia patient assessed as percent susceptible isolates at 1 ug/ml by EUCAST method; procedure, shortened: as §1
Wickerhamomyces anomalus [16] = assay: Antimicrobial susceptibility of Pichia anomala from nosocomial fungemia patient assessed as percent susceptible isolates at 0.25 ug/ml by EUCAST method
Procedure, shortened: as §3, with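 “EUCAST” for “CLSI”, “24” for “48”, “spectrophotometric reading” for “read”, “control” for “well”, “recorded.” for “recorded, with susceptibility assigned by CLSI interpretive criteria.”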

Wickerhamomyces anomalus [17] = assay: Antimicrobial susceptibility of Pichia anomala from nosocomial fungemia patient assessed as percent susceptible isolates at 2 ug/ml by CLSI method; procedure, shortened: as §3
Wickerhamomyces anomalus [18] = assay: Antimicrobial susceptibility of Pichia anomala from nosocomial fungemia patient assessed as percent susceptible isolates at 2 ug/ml by EUCAST method
Procedure, shortened: as §3, with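 “EUCAST” for “CLSI”, “24” for “48”, “spectrophotometric reading” for “read”, “control” for “well”, “recorded.” for “recorded, with susceptibility assigned by CLSI interpretive criteria.”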

Wickerhamomyces anomalus [19] = assay: Antimicrobial susceptibility of Pichia anomala from nosocomial fungemia patient assessed as percent susceptible isolates at 16 ug/ml by EUCAST method
Procedure, shortened: as §3, with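 “EUCAST” for “CLSI”, “24” for “48”, “spectrophotometric reading” for “read”, “control” for “well”, “recorded.” for “recorded, with susceptibility assigned by CLSI interpretive criteria.”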

Wickerhamomyces anomalus [20] = assay: Antimicrobial susceptibility of Pichia anomala from nosocomial fungemia patient assessed as percent susceptible isolates at 8 ug/ml by EUCAST method
Procedure, shortened: as §3, with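 “EUCAST” for “CLSI”, “24” for “48”, “spectrophotometric reading” for “read”, “control” for “well”, “recorded.” for “recorded, with susceptibility assigned by CLSI interpretive criteria.”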

Wickerhamomyces anomalus [21] = assay: Antimicrobial susceptibility of Pichia anomala from nosocomial fungemia patient assessed as percent susceptible isolates at 4 ug/ml by EUCAST method
Procedure, shortened: as §3, with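 “EUCAST” for “CLSI”, “24” for “48”, “spectrophotometric reading” for “read”, “control” for “well”, “recorded.” for “recorded, with susceptibility assigned by CLSI interpretive criteria.”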

Wickerhamomyces anomalus [22] = assay: Antimicrobial susceptibility of Pichia anomala from nosocomial fungemia patient assessed as percent susceptible isolates at 8 ug/ml by CLSI method; procedure, shortened: as §3
Wickerhamomyces anomalus [23] = assay: Antimicrobial susceptibility of Pichia anomala from nosocomial fungemia patient assessed as percent susceptible isolates at 16 ug/ml by CLSI method; procedure, shortened: as §3
Wickerhamomyces anomalus [24] = assay: Antimicrobial susceptibility of Pichia anomala from nosocomial fungemia patient assessed as percent susceptible isolates at 4 ug/ml by CLSI method; procedure, shortened: as §3

SMILES | Activity (Wickerhamomyces anomalus [1]) [%] | Activity (Wickerhamomyces anomalus [2]) [%] | Activity (Wickerhamomyces anomalus [3]) [%] | Cumulative percent of isolates inhibited (Wickerhamomyces anomalus [4]) [%] | Cumulative percent of isolates inhibited (Wickerhamomyces anomalus [5]) [%] | Activity (Wickerhamomyces anomalus [6]) [%] | Activity (Wickerhamomyces anomalus [7]) [%] | Activity (Wickerhamomyces anomalus [8]) [%] | Activity (Wickerhamomyces anomalus [9]) [%] | Activity (Wickerhamomyces anomalus [10]) [%] | Cumulative percent of isolates inhibited (Wickerhamomyces anomalus [11]) [%] | Activity (Wickerhamomyces anomalus [12]) [%] | Cumulative percent of isolates inhibited (Wickerhamomyces anomalus [13]) [%] | Activity (Wickerhamomyces anomalus [14]) [%] | Activity (Wickerhamomyces anomalus [15]) [%] | Activity (Wickerhamomyces anomalus [16]) [%] | further results
CC[C@H](C)C[C@H](C)CCCCCCCCC(=O)N[C@H]1C[C@@H](O)[C@@H](NCCN)NC(=O)[C@@H]2[C@@H](O)CCN2C(=O)[C@H]([C@H](O)CCN)NC(=O)[C@H]([C@H](O)[C@@H](O)c2ccc(O)cc2)NC(=O)[C@@H]2C[C@@H](O)CN2C(=O)[C@H]([C@@H](C)O)NC1=O [CASPOFUNGIN] | 100 | 0 | 12 | 17.2 | 1.7 | 0 | 100 | 70.6 | 100 | 84.5 | 100 | – | – | – | – | – | –
C[C@@H]1[C@H](O)[C@@H](C)/C=C/C=C/C=C/C=C/C=C/C=C/C=C/[C@H](O[C@@H]2O[C@H](C)[C@@H](O)[C@H](N)[C@@H]2O)C[C@@H]2O[C@](O)(C[C@@H](O)C[C@@H](O)[C@H](O)CC[C@@H](O)C[C@@H](O)CC(=O)O[C@H]1C)C[C@H](O)[C@H]2C(=O)O [AMPHOTERICIN B] | 15.5 | 0 | 0 | 0 | 0 | 0 | 100 | 0 | 100 | 12 | 36 | 100 | 88 | 94.7 | 100 | 55.1 | –
CCC(C)n1ncn(-c2ccc(N3CCN(c4ccc(OCC5COC(Cn6cncn6)(c6ccc(Cl)cc6Cl)O5)cc4)CC3)cc2)c1=O (stereo not given) [ITRACONAZOLE] | 39.5 | 0 | 0 | 12 | 0 | 1.7 | 36.2 | 7 | 39.6 | 36.1 | 74.1 | 100 | 96.5 | 98.2 | 100 | 91.2 | –
OC(Cn1cncn1)(Cn1cncn1)c1ccc(F)cc1F [FLUCONAZOLE] | 0 | 0 | 0 | – | – | 0 | 96.6 | 0 | 93 | 0 | – | 0 | 0 | 0 | 0 | 0 | Activity (Wickerhamomyces anomalus [17]): 15.5%; Activity (Wickerhamomyces anomalus [18]): 22.4%; Activity (Wickerhamomyces anomalus [19]): 100%; Activity (Wickerhamomyces anomalus [20]): 96.5%; Activity (Wickerhamomyces anomalus [21]): 55.1%; Activity (Wickerhamomyces anomalus [22]): 93%; Activity (Wickerhamomyces anomalus [23]): 100%; Activity (Wickerhamomyces anomalus [4]): 0%; Activity (Wickerhamomyces anomalus [5]): 0%; Activity (Wickerhamomyces anomalus [24]): 56.8%; Activity (Wickerhamomyces anomalus [11]): 0%
C[C@@H](c1ncncc1F)[C@](O)(Cn1cncn1)c1ccc(F)cc1F [VORICONAZOLE] | 65.5 | 0 | 3.4 | 18.9 | 3.4 | 0 | 100 | 29.3 | 100 | 39.6 | 96.5 | – | 100 | – | – | 100 | –
